Publication PMC10472104 (Clinical Cancer Research, 2023)
Entries after “also recorded” stand apart in the source; their conditions may differ.

Experiments:
Format in all cases: cell-based, human
[1] = system: TC32 and CHLA10 spheroids; assay: 3D spheroid assays, comparison across both models; conditions: 4 days
γH2AX in TC32 cells = assay: γH2AX expression by Western blotting; conditions: TC32, 24 hours
Summary of the method: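 Cells grown to 70–80% confluency in six-well plates, settled overnight, serum-starved 24 h, then given DMSO or increasing concentrations of test compound for 24 h. Lysates were transferred to nitrocellulose and blocked. Blots were probed overnight at 4°C with rabbit anti-phospho-H2AX (Ser139) and anti-total H2AX, then 1 h at room temperature with IRDye800CW anti-rabbit, and scanned on an Odyssey imager.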

γH2AX in CHLA10 cells = assay: γH2AX expression by Western blotting; conditions: CHLA10, 24 hours
[2] = system: γH2AX foci in CHLA10 cells; assay: γH2AX foci by immunofluorescence and confocal microscopy; conditions: CHLA10, increasing doses, 24 hours
Summary of the method: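 Cells were fixed in 4% paraformaldehyde 30 min at room temperature and permeabilized with 0.5% Triton-X. They were probed overnight at 4°C with rabbit anti-phospho-H2AX (Ser139), then Alexa Fluor 488 anti-rabbit, and DAPI-mounted. Foci were counted from confocal images.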

TC32 cells = assay: Cell-cycle analysis; conditions: TC32 (Fig. 3A)
CHLA10 cells = assay: Cell-cycle analysis; conditions: CHLA10 (Fig. 3B)

SMILES	spheroid activity compared with kt-3283 [1]	γH2AX expression with increasing doses (γH2AX in TC32 cells)	γH2AX expression with increasing doses (γH2AX in CHLA10 cells)	γH2AX foci formation [2]	cell-cycle arrest induced (TC32 cells)	cell-cycle arrest induced (CHLA10 cells)
Cn1ncnc1[C@H]1c2n[nH]c(=O)c3cc(F)cc(c23)N[C@@H]1c1ccc(F)cc1 [talazoparib]	equivalent activity; also recorded: equivalent efficacy					
O=C(c1cc(Cc2n[nH]c(=O)c3ccccc23)ccc1F)N1CCN(C(=O)C2CC2)CC1 [olaparib]		induced γH2AX expression in a dose-dependent manner	induced γH2AX expression in a dose-dependent manner	dose-dependent γH2AX foci formation		
O=C(CCCCCCC(=O)Nc1ccccc1)NO [vorinostat]		induced γH2AX expression in a dose-dependent manner	induced γH2AX expression in a dose-dependent manner	milder DNA damage foci formation	G0/G1 cell-cycle arrest	G0/G1 cell-cycle arrest
